Source: PubChem BioAssay
rCAG binder: binders of r(CAG) RNA repeats, primary screen, biochemical, fluorescence | 370,000 tested, 1.3% active | r(CAG) RNA repeat, TO-PRO-1 dye displacement fluorescence | AID 651821, 2012 | inhibition, % at 3 µM;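 active = inhibition above the plate cutoff, the mean of all test compounds on that plate plus 3 SD, cut at about 35% in these data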;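 note: 0% = DMSO alone and 100% = 100 µM mitoxantrone as full dye displacement; higher means more dye released from RNA so lower well fluorescence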
TCR CD3 inh: inhibitors of human TCR-CD3 interaction, primary screen, biochemical, fluorescence, TAMRA-labeled TCR probe | T-cell receptor (TCR) | 360,000 tested, 0.37% active | inhibition, % at 9.4 µM; in the data active = inhibition above about 19%;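 note: recombinant mutant TCR 2C K166C tagged with TAMRA read by polarization; 0% = receptor in buffer alone and 100% = receptor with positive control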
SIAE inh: human SIAE inhibitors, primary screen, biochemical, fluorescence polarization, FP-Rh probe, 1536-well HTS | Sialate O-acetylesterase (Homo sapiens), Q9HAT2 | inhibition, % at 9.66 µM | 370,000 tested, 0.69% active | SIAE FP-Rh probe binding;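 active = inhibition above a cutoff: mean of compounds within the control limits plus 3 SD of those, cut at about 17% in these data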;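 note: 0% = plate median of compound wells and 100% = probe without SIAE protein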
Target sequence (Q9HAT2 whole entry, looked up): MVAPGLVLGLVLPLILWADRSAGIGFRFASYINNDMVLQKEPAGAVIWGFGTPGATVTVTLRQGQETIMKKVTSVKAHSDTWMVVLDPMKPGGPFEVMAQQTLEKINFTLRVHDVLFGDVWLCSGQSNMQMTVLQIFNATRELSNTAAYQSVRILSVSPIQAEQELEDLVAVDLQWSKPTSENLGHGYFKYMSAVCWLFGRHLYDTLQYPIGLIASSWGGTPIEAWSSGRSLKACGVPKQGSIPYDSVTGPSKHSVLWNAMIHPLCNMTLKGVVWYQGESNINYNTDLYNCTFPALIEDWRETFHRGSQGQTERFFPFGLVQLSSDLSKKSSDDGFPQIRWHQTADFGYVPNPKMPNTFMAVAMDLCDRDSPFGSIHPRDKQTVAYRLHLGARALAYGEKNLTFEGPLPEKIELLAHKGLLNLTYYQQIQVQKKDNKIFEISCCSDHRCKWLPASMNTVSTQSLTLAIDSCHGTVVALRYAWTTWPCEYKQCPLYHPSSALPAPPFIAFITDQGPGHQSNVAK
mABHD4 FP: ABHD4 inhibitors, primary screen, biochemical, fluorescence polarization, mouse. purified mABHD4, FP-Rh probe fluorescence polarization. inhibition, % at 8.92 µM. 370,000 tested, 0.54% active;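 active = inhibition exceeding the mean over every tested compound plus 3 SD, cut at about 30% in these data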;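 note: 0% = plate median of compound wells and 100% = S159A mutant with DMSO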
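Test system: mABHD4 protein | Buffer or medium: HEPES pH 7.0 buffer, 150 mM NaCl, 0.01% Pluronic F-127 | Probe or stimulus: FP-Rh fluorescent activity-based probe, added after compound pre-incubation | Timing: Pre-incubation 45 min, probe exposure 60 min, at 25 °C | Technique: Fluorescence polarization, excitation 525 nm, emission 598 nm, BODIPY TMR filters | Repeats: Single well per compound (singlicate)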
PRMT1 inh: PRMT1 methyltransferase inhibitors, primary screen, biochemical, fluorescence polarization | 370,000 tested, 1.3% active | inhibition, % at 2.79 µM | recombinant PRMT1, activity-based probe fluorescence polarization;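 active = inhibition above about 21% made by adding two undisclosed values, limit read from the data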
HTRA1 inhibitor: HTRA1 serine protease inhibitors, primary screen, biochemical, fluorescence polarization, HTS. 340,000 tested, 0.5% active. AID 504803, 2011. inhibition, % at 5.96 µM. recombinant HTRA1, FP-rhodamine activity-based probe; in the data active = inhibition above about 36%;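 note: 0% = enzyme with DMSO and 100% = wells lacking enzyme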
SIAE inh conf: human SIAE inhibitors, retest, confirmation, biochemical, fluorescence polarization, FP-Rh probe, triplicate; shares compounds with SIAE inh; SIAE FP-Rh activity-based probe; inhibition, % at 9.66 µM; 2,300 tested, 13% active; AID 1117263, 2014;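 active = mean inhibition of the replicates above the hit cutoff set in the primary screen, cut at about 17% in these data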;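 note: 0% = SIAE with DMSO and probe and 100% = probe without SIAE; inhibitors lower polarization as more probe stays unbound to SIAE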
* = called active by the depositor; . = not tested or not shown. In the library only some 3.5% were active in any assay of this set; here they are far more common.

SMILES	rCAG binder	TCR CD3 inh	SIAE inh	mABHD4 FP	PRMT1 inh	HTRA1 inhibitor	SIAE inh conf
CC(C)CN(C(=O)C1CCCCC1)C1CCS(=O)(=O)C1 (stereo not drawn)	-2	-3	18*	11	1	4	3
Cc1ccc(-c2cc(-c3nnc4sc(COc5ccccc5)nn34)[nH]n2)cc1	7	.	5	-6	4	.	.
O=C1[C@@H](C2CC2)[C@@H]2c3ccccc3C=NN2[C@@H]2c3ccccc3C=NN12	3	.	23*	-2	-3	.	-3
CCOC(=O)CC[C@@]1(C(=O)OCC)C[C@@H](CC(=O)N2CCN(C(=O)c3ccco3)CC2)C(=O)N2CCCC=C21	3	.	0	6	-5	.	.
Cc1ccccc1C(=O)N(C)[C@H]1C[C@H]2c3[nH]c4c(-c5ccc6c(c5)OCO6)cccc4c3CCN2C[C@H]1[C@H](C)O	5	.	-3	-2	-2	.	.
COC(=O)c1c(NC(=O)CN2CCC3(O)CCCCC3C2c2ccccc2OC)sc(C)c1C (stereo not drawn)	10	0	4	-12	-1	-15	.
COc1cc(C2CC(=O)c3c(ccc4ccccc34)N2)ccc1O (stereo not drawn)	2	-4	-1	-5	4	-5	.
COc1ccccc1OCCNC(=O)Nc1ccc(Br)cc1	3	-3	18*	0	2	-11	1
O=C(COC(=O)c1ccccn1)Nc1ncc(C(F)(F)F)cc1Cl	4	-3	-5	4	2	6	.
CC(C)c1cc(C(C)C)c(S(=O)(=O)N2CCC(C(=O)NCC3COCCO3)CC2)c(C(C)C)c1 (stereo not drawn)	4	.	-1	-6	1	.	.
CC1CCc2onc(C(=O)NCc3ccco3)c2C1 (stereo not drawn)	-3	7	21*	3	-4	5	3
Cc1cc(C)cc(C(=O)NC(CC(N)=O)c2ccc(N3CCN(c4ccccc4)CC3)c([N+](=O)[O-])c2)c1 (stereo not drawn)	10	-4	21*	-3	-3	-2	6
O=C(NNC(=O)c1cccc2ccccc12)c1ccc(-c2ccccc2)cc1	6	0	1	4	-1	5	.
Cc1csc(Nc2ccc(Cl)cc2)n1	-1	3	19*	-2	-6	-2	1
Cc1c(NC(=O)C2CCCN(S(=O)(=O)c3ccc(Cl)s3)C2)c(=O)n(-c2ccccc2)n1C (stereo not drawn)	5	.	-2	-12	7	.	.
CNc1ccc(OC)cc1-n1cnc(-c2ccc([N+](=O)[O-])cc2)c1	1	2	20*	2	1	-2	8
CSc1nnc([C@@H](NC(=O)OC(C)(C)C)C(C)C)o1	-2	7	18*	-5	1	6	9
N#Cc1cccc(NC(=O)CSc2ccc3c4c(cccc24)C(=O)c2ccccc2-3)c1	-6	4	57*	8	4	2	48*
CCOc1ccc(Cl)cc1/C=C1/C(=O)ON=C1C	3	0	18*	5	0	1	1
O=C(NCCN1CCOCC1)c1ccccc1N1C(=O)[C@@H]2Cc3c([nH]c4ccccc34)C(c3ccccc3)N2C1=O (stereo partly drawn)	6	-1	1	3	9	-19	.
COc1cc(/C=C2/SC(=S)N(CC3CCCO3)C2=O)ccc1O (stereo not drawn)	30	-59	-123	-141	0	-155	.
C=CCN(C(=O)[C@@H](C)[C@@H](O)c1ccc2ccccc2c1)c1ccccc1	1	.	-3	-4	3	.	.
Cc1ccc(S(=O)(=O)N/N=C\c2cn(CC(N)=O)c3ccccc23)cc1C	25	7	23*	9	-2	4	7
COc1cc(/C=C/C(=O)O)cc(S(=O)(=O)N2CCCc3ccccc32)c1OC	12	6	-4	14	-2	-1	.
COc1ccc(N(C(=O)c2ccco2)C(C(=O)NC2CCCC2)c2ccc(N(C)C)cc2)cc1OC (stereo not drawn)	6	0	26*	1	-4	2	4
SMILES	rCAG binder	TCR CD3 inh	SIAE inh	mABHD4 FP	PRMT1 inh	HTRA1 inhibitor	SIAE inh conf
O=C(N/N=C/c1ccc(O)cc1O)c1ccc(NC(=O)C2CCCCC2)cc1	11	12	26*	12	2	-18	3
Cc1n[nH]c(=S)n(/N=C/c2cccs2)c1=O	0	-4	19*	1	-4	2	-2
CC(C)CN1C(=O)[C@]2(CC(=O)N(C)C2c2ccccc2)c2cc(-n3cc(-c4ccccc4)nn3)ccc21 (stereo partly drawn)	3	.	12	-6	-5	.	.
CC1(c2nnnn2Cc2ccccc2)CCCCC(=O)N1Cc1cccs1 (stereo not drawn)	0	.	7	4	2	.	.
CCOC(=O)CCC(=O)N1CCOCCN(C(=O)CCC(=O)OCC)CCOCC1	-3	8	19*	4	0	0	6
N#Cc1c(/N=C/c2cccnc2)sc2c1CCCC2	1	7	22*	6	0	.	-1
COC(=O)C[C@@H]1CC[C@H]2[C@H](COc3ccc(NC(=O)c4cccc(C(F)(F)F)c4)cc3C(=O)N2C)O1	4	.	0	-2	0	.	.
O=C(Cn1nnc2ccccc21)OCC(=O)c1ccccc1	2	2	19*	0	4	0	-3
CC(C)N1CCCCC(NC(=O)c2c(F)cccc2F)C1=O (stereo not drawn)	0	.	1	-4	-5	.	.
CC1=NN(c2ccc(C(=O)O)c(N)c2)C(=O)C1	2	0	18*	18	10	4	3
O=C(NC1CCCCN(Cc2cccc(C(F)(F)F)c2)C1=O)c1ccc(Cl)cc1 (stereo not drawn)	0	.	4	-9	-2	.	.
CCCCCN1CCCCC(NC(=O)c2ccc(C)cc2)C1=O (stereo not drawn)	-3	.	-1	-2	3	.	.
O=S(=O)(c1ccc(N2CCCCCC2)nc1)N1CCCC1	-1	-2	20*	1	-1	5	-1
CS(=O)(=O)c1cnc(-c2ccccc2)nc1Sc1ccc(F)cc1	3	3	17*	4	-2	-2	5
